Measurements taken from ChEMBL document CHEMBL1157214, “Anti-HIV agents 45(1) and antitumor agents 205.(2) two new sesquiterpenes, leitneridanins A and B, and the cytotoxic and anti-HIV principles from Leitneria floridana” (J Nat Prod, 2000).
≈ marks a conversion by molar mass, not a printed value.

Experiments:
[1] = test system: H9; test: Growth inhibition of human H9 cells; type: cell-based
[2] = test system: Human immunodeficiency virus; test: Inhibition of HIV replication in human H9 cells; type: functional, organism-based; conditions: Human immunodeficiency virus 1, H9
[3] = test system: KB; test: Cytotoxicity against human KB cells after 3 days by SRB assay; type: functional; conditions: 72 h, read-out: ED50 (the source's name)
How it was run: (§1)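 Human tumour lines from the Lineberger Comprehensive Cancer Center (UNC-CH). Selected samples were then run over a dose range in triplicate for three days. Growth was read by SRB absorbance at 562 nm. ED50 is the concentration giving a 50% fall in absorbance versus untreated cells.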

[4] = Therapeutic index, ratio of IC50 for human H9 cells to EC50 for HIV; type: cell-based; conditions: read-out: Ratio IC50/EC50
[5] = test system: HCT-8; test: Cytotoxicity against human HCT8 cells after 3 days by SRB assay; type: functional; conditions: HCT-8, 72 h, read-out: ED50 (the source's name); how it was run: as §1
[6] = test system: SK-MEL-2; test: Cytotoxicity against human SK-MEL-2 cells after 3 days by SRB assay; type: functional; conditions: for EC50: Homo sapiens, SK-MEL-2, 72 h, read-out: ED50 (the source's name)
[7] = test system: A549; test: Cytotoxicity against human A549 cells after 3 days by SRB assay; type: functional; conditions: A549, 72 h, read-out: ED50 (the source's name); how it was run: as §1
[8] = test system: MCF7; test: Cytotoxicity against human MCF7 cells after 3 days by SRB assay; type: functional; conditions: MCF7, 72 h, read-out: ED50 (the source's name); how it was run: as §1
[9] = test system: CAKI-1; test: Cytotoxicity against human CAKI1 cells after 3 days by SRB assay; type: functional; conditions: CAKI-1, 72 h, read-out: ED50 (the source's name); how it was run: as §1

For COc1cnc2ccc(=O)n3c4ccccc4c1c23, the IC50 [1] was over 100 µg/mL, the EC50 [2] was 0.256 µg/mL (≈ 1.02 µM) and the EC50 [3] was 3.6 µg/mL (≈ 14.4 µM). The selectivity ratio [4] was over 391, the EC50 [5] was 3.6 µg/mL (≈ 14.4 µM) and the “inhibition (INH)” value [6] was 46%. For the same compound, the EC50 [6] was over 20 µg/mL, the EC50 [7] was 4.3 µg/mL (≈ 17.2 µM) and the EC50 [8] was 13.5 µg/mL (≈ 53.9 µM). It also gave an EC50 [9] of 3.6 µg/mL (≈ 14.4 µM).
Work on COc1cc2nccc3c4ccccc4n(c1=O)c23 [5-METHOXYCANTHINONE] yielded an EC50 [3] of 2.9 µg/mL (≈ 11.6 µM), an EC50 [5] of 2.5 µg/mL (≈ 9.99 µM) and an EC50 [6] of 17 µg/mL (≈ 67.9 µM). The EC50 [7] was 3.1 µg/mL (≈ 12.4 µM), the EC50 [8] was 5 µg/mL (≈ 20 µM) and the EC50 [9] was 4.4 µg/mL (≈ 17.6 µM).
With CC[C@](C)(OC(C)=O)C(=O)O[C@H]1C(=O)O[C@@H]2C[C@H]3C(C)=CC(=O)[C@@H](O)[C@]3(C)[C@H]3[C@@H](O)[C@H](O)[C@@]4(C)OC[C@]32[C@@H]14 [QUASSIMARIN] the EC50 [3] was 0.06 µg/mL (≈ 0.112 µM), the EC50 [5] was 0.012 µg/mL (≈ 0.0224 µM) and the EC50 [6] was 0.05 µg/mL (≈ 0.0932 µM). It also gave an EC50 [7] of 0.03 µg/mL (≈ 0.0559 µM), an EC50 [8] of 0.006 µg/mL (≈ 0.0112 µM) and an EC50 [9] of 0.05 µg/mL (≈ 0.0932 µM).
For CC[C@@H](C)C(=O)O[C@H]1C(=O)O[C@@H]2C[C@H]3C(C)=CC(=O)[C@@H](O)[C@]3(C)[C@H]3[C@@H](O)[C@H](O)[C@]4(C)OC[C@]32[C@@H]14 [SIMALIKALACTONE D], the EC50 [3] was 0.018 µg/mL (≈ 0.0376 µM), the EC50 [5] was 0.013 µg/mL (≈ 0.0272 µM) and the EC50 [6] was 0.13 µg/mL (≈ 0.272 µM). For the same compound, the EC50 [7] was 0.04 µg/mL (≈ 0.0836 µM), the EC50 [8] was 0.014 µg/mL (≈ 0.0293 µM) and the EC50 [9] was 0.26 µg/mL (≈ 0.543 µM).
